From the EternaBench riboswitch data

System: MS2 coat protein
Experiment: apparent Kd, MS2 coat protein; higher = weaker binding; RNA-MaP array; FMN 200 µM where present
In short: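 The apparent Kd is reported as the median of filtered per-cluster binding-curve fits. To get these curves, designs transcribed by stalled E. coli RNA polymerase on Illumina sequencing-chip clusters were titrated with SNAP-549-labelled MS2 coat protein from 0.7 or 1.5 nM, doubling to 3 µM. Titrations were run without and then with constant ligand in 100 mM Tris-HCl pH 7.5, 80 mM KCl, 4 mM MgCl2, BSA, DTT, yeast tRNA and Tween-20, and green signal was normalised to red-channel RNA signal and control-cluster median Fmax.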

[1] = designed as: OFF switch for flavin mononucleotide, no ligand
[2] = ligand present: flavin mononucleotide, designed as: OFF switch for flavin mononucleotide
[3] = designed as: ON switch for flavin mononucleotide, no ligand
[4] = ligand present: flavin mononucleotide, designed as: ON switch for flavin mononucleotide

| Sequence | apparent Kd [1] [nM] | apparent Kd [2] [nM] | apparent Kd [3] [nM] | apparent Kd [4] [nM] |
| --- | --- | --- | --- | --- |
| AAAAAACAUGAGGAUCACCCAUGUGAGGAUAUCCAAAAGUUAAAGAAAAAGACGAAAAGGAGAAGGCGCAAAAA | 109 | 82 | – | – |
| CUUAUGUGAGGAUAUGUACAGAAAAAACUGGGUGUAACUGUACAGAAGGCACAUGAGGAUCACCCAUGUGCAUU | 59.9 | 57.1 | – | – |
| UACAUUAACAUGAGGAUCACCCAUGUUGGCCAGUCUCACACCAGAAGGCACGUAGAGCACAACAGUGAGGAUAUGGGUGACAUA | – | – | 218 | 98.7 |
| ACAUGAUCAGGAUAUACAUGAGGAUCACCCAUGUAAAUAAAAAAAAAACUUUCUUUAUGUAGAAGGGAUCUUGU | 21 | 30.1 | – | – |
| UUUUUACUUGCAGGAUAUGGAGACAUGAGGAUCACCCAUGUAUGAUAAGCUAAAUUAUGCUGUGGCCAGAAGGGUAUUAUUCUU | – | – | 63.2 | 57.4 |
| CAUAACUUUGAUCUCUCCUACAUGAGGAUCACCCAUGUUGAGAGAAGGAGGCGGCAGAGUGCUGCCUAGGAUAUCUGAAGGGUC | 6.19 | 7.28 | – | – |
| UUAUAAAGUGUGAGGAUAUGCUGGUCGAUAGAUCAGCAGAAGGCACAUGAGGAUCACCCAUGUAAUAUAUUUUU | 48 | 239 | – | – |
| CUGUGACGGUGCGCAAGUGGACGGAGAAGGCACACAUGAGGAUCACCCAUGUGAGCCUGCUAUUGUGAGGAUAUCCGUUCGUAC | 5.52 | 7.02 | – | – |
| AGUGUCAUCGAGAAGGCCCUGACAUGAGGAUCACCCAUGUUGUUACAUGGGAGGAUAUCGAUGAUACAGCUACGUUUCGUAGCA | – | – | 12.8 | 5.05 |
| AAUUUACAGCUAGGAUAUACAUGAGGAUCACCCAUGUAAUGAUCGGAUCUUAUGAUCGUAUCAGUGUAGAAGGAGCAAAUAAGA | 12.3 | 21.3 | – | – |
| CCUAGUCACUCACAUGAGGAUCACCCAUGUCGGUGCCGCCGACAGGAUAUCUAAAUGUAAAAUCUAGAGAAGGGUCGAACCAUC | – | – | 455 | 609 |
| AUUUAUGGCCAGAAGGACAUGAGGAUCACCCAUGUAGGAUAUGGACGAUUUUGCUCGGCGGUUUUUUUAGGAAGCACCGGUGGU | – | – | 12.4 | 7.14 |
| CCAGGCUGUGUGAGGAUAUGCUGGUCCUUGGAUCAGCAGAAGGCACAUGAGGAUCACCCAUGUGAGUAGCUUGG | 16.2 | 62.2 | – | – |
| ACAUGCAUAGCGAUAUGAUCGAGAGAUCAUGUCGCUUAAAAUAGAAGGACAUGAGGAUCACCCAUGUAGGAUAUGGGAGCAUGA | – | – | 25.8 | 11.7 |
| UCGCUGCGAGGAUAUACAUGAGGAUCACCCAUGUACGGGUCCGGGUCUUAGUUGAUUGGUAGAAGGCGCAGUGA | 106 | 212 | – | – |
| AAGAGUGCAGGAUAUACUUGGUAGGGCGGGUGGAUGGUUUGACAUGAGGAUCACCCAUGUAGAAGGGCAGAGAG | 38.7 | 27.6 | – | – |
| UUCCUACAUGAGGAUCACCCAUGUCAGGAUAUCUCCUCGUCGCCAAUGGGCGACGAAUAGAGAAGGGACAGGAA | 15 | 16.7 | – | – |
| GUAUCGUAUGUGAGGAUAUAUUUGUCCUUGGAUCUGUAGAAGGCACAUGAGGAUCACCCAUGUCCAAGUGGUCC | 27.6 | 27.7 | – | – |
| AAAACAUGAGGAUCACCCAUGUAAAGAUCGGUUAAUAGAGGUGAGGAUAUACGAACUUAAAGGUAGUAGAAGGCACUGGGUACA | – | – | 47.1 | 35.5 |
| UCCUGGCGAGGAUAUACAAAGUUUUUCACGUUUUGUUACGAACAUGAGGAUCACCCAUGUAGAAGGUGCUACUG | 116 | 103 | – | – |
| GUAGCUAUCGGAGGAUAUUCAUACCGGAAACGGACAUGAGGAUCACCCAUGUGGCGAAAGCCUUGGGAGAAGGUCGAUAGCUAC | – | – | 308 | 10.5 |
| AGGAGGUCAGGAUAUGCAUGGCGGGACUUGCGUCGUGGCGUGCAGAAGGGACAUGAGGAUCACCCAUGUGGAGU | 113 | 139 | – | – |
| UUAUGGAGGUAGGAUAUCAUGACGUCUUAGUUGUGAGAAGGGCUUACAUGAGGAUCACCCAUGUGGUGUUUUUG | 584 | 192 | – | – |
| CGUCUCAUAGGAUAUGCACGGAGGCAGGUCCUUGGCAACACACAUGAGGAUCACCCAUGUAGAAGGAUGCUACG | 19.4 | 30.5 | – | – |
| CGCCAUCCCGUUGGCGUGAGGAUACCAGAAGGGACGAUCUCACAUGAGGAUCACCCAUGUUAUAGUCAGGAUAUGGGUUCAUCA | – | – | 135 | 14.2 |
| ACCGGCGCUUACAUGAGGAUCACCCAUGUGCGCACUCGGGCACAGGAUAUCCAUGGUAAGUAUCGGGAGAAGGGUGAGAAGAAU | – | – | 163 | 309 |
| GAAUUCGCAUGAGGAUAUGCACUCAUUUCAUGUGCAGAAGGUAUAUCAUUAGACAUGAGGAUCACCCAUGUAUUGGUCAUUAAC | – | – | 15.2 | 14 |
| AUUUGAAGGUAGAAGGGUGACAUGAGGAUCACCCAUGUGCGAGCAUCGGACGAAGAUGGCUCGCCACAGGAUAUACCUUCAAAU | – | – | 36.7 | 46.3 |

| Sequence | apparent Kd [1] [nM] | apparent Kd [2] [nM] | apparent Kd [3] [nM] | apparent Kd [4] [nM] |
| --- | --- | --- | --- | --- |
| GCCGAACAUGAGGAUCACCCAUGUCUGGGUAAUUAAGGAUAUGGGAAGGCUUUGCCGUGGCCAGAAGGUGGUUAUC | – | – | 171 | 108 |
| GCGCAUUUUAGAUUUAUAUAAUUUUCAGAAGGUGAAUAGUCGACAUGAGGAUCACCCAUGUAUUUCAAGGAUAUGAUUUAGCGC | – | – | 68.6 | 13 |
| UGGUACAUGGGAGGAUAUCCUCAAGAGACAUGAGGAUCACCCAUGUAUUAUAAGCCUAAUGGCAUGGAGAAGGCCCAUGUACCU | – | – | 467 | 49 |
| ACCGAAUGAACAUGAGGAUCACCCAUGUACACGAAAGUGAAUGAGGAUAUCGAUAGCAAAGCUAUCGAGAAGGCAUGGGUCGGU | – | – | 565 | 144 |
| GGGCUGCGACGCAGCCCAACAAAACAUGAGGAUCACCCAUGUCAGGAUAUACCGAUGCAGCAUCUGUAGAAGGGACAGAUCCAA | 90.4 | 92.4 | – | – |
| AUAUAACAUGAGGAUCACCCAUGUCAGGAUAUCGAACCCAACACAACCAAAAUGUCGGCGAGAAGGGACAAAAA | 35.4 | 32.7 | – | – |
| GUAGUGCUCAUAGGAUAUCGGGAACAACGUAGACAGGUUGUACAUGAGGAUCACCCAUGUAAAGUCGAGAAGGGUGAUCACGCC | – | – | 519 | 194 |
| GCCAGCGCAUGAGGAUAUGCUCCCGUUUCGGGAGCAGAAGGCAUGUCAUAAGACAUGAGGAUCACCCAUGUAGUUAAGAUGGCA | – | – | 258 | 13.6 |
| GCUAGUAUUGCAGGAUAUUGUGAAUAAUUAUUUCAAGAAGGGCAUAACAUGAGGAUCACCCAUGUCUUCCUUUUGAAUACUAGC | 6.95 | 6.51 | – | – |
| UGAUAGGACAGAGGAUAUACGUCCUAGAGAUACUAGGAAAGUUUCCUCACAUGAGGAUCACCCAUGUAGAAGGCUGUCCUAUCU | 19 | 472 | – | – |
| GAUAGGACAGAGAAGGACGUAGCUAGAGAUACUAGCAUUAAGUCCUCAACAUGAGGAUCACCCAUGUAGGAUAUCUGUCCUAUC | 6.23 | 6.71 | – | – |
| AGAGUUGACUCAGGAUAUACGGGAAUGUGCCGCGACAUGAGGAUCACCCAUGUAGAAGGGAGAGAGAAGAAGAGAUGUAGAAGA | 56.1 | 54 | – | – |
| AAAAAGUCAGGAUAUUCGGAAGGGAAAGCGCAAACCCAACCGAAGAAGGGACAUGAGGAUCACCCAUGUAAAAA | 26.7 | 39 | – | – |
| CUGAUGUGAGGAUAUCGGGCUACGGCCAGGCCGCUAGCAUUCGAGAAGGCACAUGAGGAUCACCCAUGUGAGAA | 25.4 | 39.8 | – | – |
| AAGGGACAUGAGGAUCACCCAUGUGAGGAUAUGCUAUGGAAAAUAAAAAAUAAACAUAGCAGAAGGCAUAAAAA | 64.9 | 97 | – | – |
| AGCUGUGGCCGAGGAUAUCUGAAAACUCAAACCGAAAUAUAAUCGGACAUGAGGAUCACCCAUGUAGAGAAGGCGGUCUCAGCA | 53 | 117 | – | – |
| ACUUGCUUGCAGAAGGGUGACAUGAGGAUCACCCAUGUAGCGGGCCGGCUUAAAGUCAGCGCGCCACAGGAUAUGCAGGCCUCG | – | – | 14.2 | 35.1 |
| GUGUAUCGCCUCGAGGAUAUCCUGUCAUGCACAUGAGGAUCACCCAUGUAAGAGCGAGUUUUUUGGGAGAAGGCGAGUUCUCGGU | – | – | 90.3 | 30.4 |
| CGUGACUACAUAGGAUAUUGAUACAUGAGGAUCACCCAUGUCACCCAUUUAUAUAUUAGUGUUGACAAGAAGGAUGUGGUCACG | – | – | 16.2 | 7.25 |
| UGUGUUUUUGUGAGGAUAUACUGUUUGUUUUGUUUGUAGAAGGUACAUGAGGAUCACCCAUGUUGUGUUUGGUU | 37.5 | 29.2 | – | – |
| UCGCGGGAGCAGAAGGGAUAGGCCUAUUGUCGUGGAGUCUACACUUAACAUGAGGAUCACCCAUGUCAGGAUAUGCCCACGCGA | 8.8 | 10.6 | – | – |
| UCUUAUUGCAAGGAUAUGCUUUUUAUUUCUUUUGCAGAAGGUGCAACAUGAGGAUCACCCAUGUUUCCGGGUAU | 24.1 | 59.5 | – | – |
| UUUUAACAUGAGGAUCACCCAUGUGAGGAUAUCGAAAUUUAUAUUAAUAUUUAUUUAACGAGAAGGCACAUUUU | 96.4 | 88.4 | – | – |
| UAUAUUAUUAUAGGAUAUGGAUAUGAUGCAUAUCCAGAAGGGUGAUUAUAAUAUUUUCUGUACAUGAGGAUCACCCAUGUUUAG | – | – | 134 | 32.5 |
| GCAUUGAUAGCAGGAUAUAUGUUUCCUACAUGAGGAUCACCCAUGUAGGUGAUCAGCCGAGAAAAGUAGAAGGGCUAUCAAUGC | – | – | 15.6 | 14.1 |
| GUAGCAUCAAUUAUACAUGAGGAUCACCCAUGUUACAUGGGUAAGGAUAUUGAGGUUAUUAUUGGCAAGAAGGUACUAUGCUAC | – | – | 409 | 168 |
| GAGUCUCUAUUAGAACCGAUACGAACAUGAGGAUCACCCAUGUAGGAUAUGCUAAAAGUUGUGUUGCAGAAGGACAUUUAAUGC | 11.2 | 10.9 | – | – |
